{"data": "Assay results collected from several papers", "target": "Serine/threonine-protein kinase MARK1 (MARK1, Homo sapiens, UniProt Q9P0L2)"}
{"SMILES": "CO[C@@H]1[C@H](N(C)C(=O)c2ccccc2)C[C@H]2O[C@]1(C)n1c3ccccc3c3c4c(c5c6ccccc6n2c5c31)C(=O)NC4", "read-out": "enzyme activity", "action": "inhibitor", "tested at": "1 µM", "endpoint": "inhibition", "result": "96%"}
{"SMILES": "C#Cc1cc(-c2cc(Nc3nc(N[C@@H](C)c4ccc(F)cn4)ncc3Cl)n[nH]2)ccc1C=O", "read-out": "enzyme activity", "action": "inhibitor", "tested at": "0.2 µM", "endpoint": "inhibition", "result": "8.26%"}
{"SMILES": "C[C@H]1CC[C@H](n2c3cnccc3c3cnc(Nc4ccc5c(n4)CCN(C(=O)CO)C5)nc32)CC1", "read-out": "cell-free assay", "tested at": "1 µM", "endpoint": "remaining signal", "result": "66%"}
{"SMILES": "CC#CC(=O)N1CCC[C@H]1c1nc(-c2ccc(C(=O)Nc3ccccn3)cc2)c2c(N)nccn12", "read-out": "enzyme activity", "action": "inhibitor", "tested at": "1 µM", "endpoint": "inhibition", "result": "10%"}
{"SMILES": "COc1ccc2oc(-c3ccc4nc(N)oc4c3)c/c(=N\\c3ccccc3NC(=O)CCN)c2c1", "read-out": "binding", "tested at": "1 µM", "endpoint": "remaining binding", "result": "103%"}
{"SMILES": "Cc1ccc(NC(=O)c2ccnc(C(F)(F)F)c2)cc1-c1cc(OCCO)nc(N2CCOCC2)c1", "read-out": "binding", "tested at": "1 µM", "endpoint": "remaining binding", "result": "100%"}
{"SMILES": "C1=C/COCc2cc(ccc2OCCN2CCCC2)Nc2nccc(n2)-c2cccc(c2)COC/1", "read-out": "binding", "tested at": "0.1 µM", "endpoint": "remaining binding", "result": "100%"}
{"SMILES": "CCCCC(=O)Nc1ccc(-c2ccc3ncn(CCC)c(=O)c3c2)cn1", "read-out": "binding", "technique": "competition with immobilised ligand", "tested at": "0.5 µM", "endpoint": "remaining binding", "result": "81%"}
